Experimental data taken from ChEMBL document CHEMBL1800057, “Discovery of dual inducible/neuronal nitric oxide synthase (iNOS/nNOS) inhibitor development candidate 4-((2-cyclobutyl-1H-imidazo[4,5-b]pyrazin-1-yl)methyl)-7,8-difluoroquinolin-2(1H)-one (KD7332) part 2: identification of a novel, potent, and selective series of benzimidazole-quinolinone …” (J Med Chem, 2010).
pEC50: −log10 of the molar value.

Assays:
[1] = AUC in rhesus monkey at 3 mg/kg, iv and 10 mg/kg, po; type: ADME, organism-based, Macaca mulatta; conditions: plasma
Summary of the method: (§1)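 Rhesus pharmacokinetics: 3 mg/kg iv and 10 mg/kg po, HCl salt. Clp, t1/2, Vdss, Cmax, AUC, oral t1/2 and %F reported.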

[2] = Cmax in rhesus monkey at 3 mg/kg, iv and 10 mg/kg, po; type: ADME, organism-based, Macaca mulatta; conditions: in vivo; summary of the method: as §1
[3] = Bioavailability in rhesus monkey at 3 mg/kg, iv and 10 mg/kg, po; type: ADME, organism-based, Macaca mulatta; conditions: in vivo; summary of the method: as §1
[4] = Half life in rhesus monkey at 3 mg/kg, iv and 10 mg/kg, po; type: ADME, organism-based, Macaca mulatta; conditions: in vivo; summary of the method: as §1
[5] = Plasma clearance in rhesus monkey at 3 mg/kg, iv and 10 mg/kg, po; type: ADME, organism-based, Macaca mulatta; summary of the method: as §1
[6] = Volume of distribution at steady state in rhesus monkey at 3 mg/kg, iv and 10 mg/kg, po; type: ADME, organism-based, Macaca mulatta; conditions: in vivo, read-out: Vdss; summary of the method: as §1
[7] = Half life in rhesus monkey at 10 mg/kg, po; type: ADME, organism-based, Macaca mulatta; set-up: dose 10 mg/kg, route oral; conditions: in vivo
Homo sapiens [8] = species: Homo sapiens; assay: Ratio of IC50 for human nNOS to EC50 for human iNOS
Homo sapiens [9] = species: Homo sapiens; assay: Ratio of IC50 for human eNOS to EC50 for human iNOS
[10] = AUC in mouse at 3 mg/kg, iv and 10 mg/kg, po; type: ADME, organism-based; conditions: plasma
Liver = assay: Half life in mouse liver microsomes assessed as formation of oxidation product and glucuronide conjugate; type: ADME, Microsome
Summary of the method: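 Mouse liver microsomes run under combined phase I oxidation and phase II glucuronide conjugation; half-life reported in minutes.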

[11] = molecular target: T1, Nitric oxide synthase, inducible (Mus musculus, UniProt P29477); assay: Inhibition of mouse iNOS expressed in HEK293 cells assessed as inhibition of nitric oxide production after 18 hrs using 2,3-diaminonaphthalene by fluorescence assay; type: cell-based
T1 sequence (P29477 whole entry): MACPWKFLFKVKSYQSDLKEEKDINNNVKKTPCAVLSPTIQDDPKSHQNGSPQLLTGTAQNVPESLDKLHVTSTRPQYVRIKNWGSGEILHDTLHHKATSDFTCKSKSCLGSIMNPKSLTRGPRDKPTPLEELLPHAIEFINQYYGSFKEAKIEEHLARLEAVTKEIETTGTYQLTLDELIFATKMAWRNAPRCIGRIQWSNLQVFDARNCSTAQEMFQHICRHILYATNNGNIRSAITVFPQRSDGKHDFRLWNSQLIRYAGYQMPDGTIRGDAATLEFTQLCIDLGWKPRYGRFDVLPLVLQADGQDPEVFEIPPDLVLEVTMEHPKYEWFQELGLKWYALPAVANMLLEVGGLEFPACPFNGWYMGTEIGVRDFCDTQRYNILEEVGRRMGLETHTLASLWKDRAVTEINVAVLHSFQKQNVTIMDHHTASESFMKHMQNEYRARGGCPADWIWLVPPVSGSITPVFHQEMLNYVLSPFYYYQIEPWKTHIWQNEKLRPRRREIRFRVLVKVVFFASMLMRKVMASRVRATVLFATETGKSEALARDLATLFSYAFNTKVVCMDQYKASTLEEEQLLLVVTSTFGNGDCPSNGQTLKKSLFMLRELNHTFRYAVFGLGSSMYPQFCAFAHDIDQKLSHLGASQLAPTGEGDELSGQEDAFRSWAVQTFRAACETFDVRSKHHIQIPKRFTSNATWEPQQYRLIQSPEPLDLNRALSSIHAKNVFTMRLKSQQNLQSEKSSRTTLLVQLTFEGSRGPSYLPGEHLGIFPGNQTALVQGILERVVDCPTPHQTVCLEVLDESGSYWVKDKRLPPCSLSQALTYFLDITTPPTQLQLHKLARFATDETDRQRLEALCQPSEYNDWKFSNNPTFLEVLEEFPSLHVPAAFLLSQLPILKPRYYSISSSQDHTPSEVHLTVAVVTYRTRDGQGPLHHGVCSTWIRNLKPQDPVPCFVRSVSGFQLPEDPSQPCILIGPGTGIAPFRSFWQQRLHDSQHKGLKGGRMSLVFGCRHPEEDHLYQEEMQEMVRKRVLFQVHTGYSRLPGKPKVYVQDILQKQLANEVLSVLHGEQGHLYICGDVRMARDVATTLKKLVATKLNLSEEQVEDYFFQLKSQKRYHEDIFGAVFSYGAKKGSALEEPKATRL
Summary of the method: (§2)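 HEK293 cells grown to ~70% confluence in DMEM/10% FBS with pen/strep, transiently transfected with 10 μg human or murine iNOS plasmid plus Fugene 6 for 4 h at 37 °C, 10% CO2. Cells replated at 5e5 cells/mL and dosed with compound at once; 1400W (100 μM final) as positive control. After 18 h, DAN (10 μg/mL final) in HCl (0.1 N final) added for 20 min at room temperature. Fluorescence read after NaOH (0.12 N final).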

Nitric oxide synthase 3 = molecular target: T2, Nitric oxide synthase 3 (Homo sapiens, UniProt P29474); assay: Inhibition of human eNOS expressed in HEK293 cells assessed as inhibition A23187 induced nitric oxide production incubated for 24 hrs measured after 18 hrs of […] challenge using 2,3-diaminonaphthalene by fluorescence assay; type: cell-based
T2 sequence (P29474 whole entry): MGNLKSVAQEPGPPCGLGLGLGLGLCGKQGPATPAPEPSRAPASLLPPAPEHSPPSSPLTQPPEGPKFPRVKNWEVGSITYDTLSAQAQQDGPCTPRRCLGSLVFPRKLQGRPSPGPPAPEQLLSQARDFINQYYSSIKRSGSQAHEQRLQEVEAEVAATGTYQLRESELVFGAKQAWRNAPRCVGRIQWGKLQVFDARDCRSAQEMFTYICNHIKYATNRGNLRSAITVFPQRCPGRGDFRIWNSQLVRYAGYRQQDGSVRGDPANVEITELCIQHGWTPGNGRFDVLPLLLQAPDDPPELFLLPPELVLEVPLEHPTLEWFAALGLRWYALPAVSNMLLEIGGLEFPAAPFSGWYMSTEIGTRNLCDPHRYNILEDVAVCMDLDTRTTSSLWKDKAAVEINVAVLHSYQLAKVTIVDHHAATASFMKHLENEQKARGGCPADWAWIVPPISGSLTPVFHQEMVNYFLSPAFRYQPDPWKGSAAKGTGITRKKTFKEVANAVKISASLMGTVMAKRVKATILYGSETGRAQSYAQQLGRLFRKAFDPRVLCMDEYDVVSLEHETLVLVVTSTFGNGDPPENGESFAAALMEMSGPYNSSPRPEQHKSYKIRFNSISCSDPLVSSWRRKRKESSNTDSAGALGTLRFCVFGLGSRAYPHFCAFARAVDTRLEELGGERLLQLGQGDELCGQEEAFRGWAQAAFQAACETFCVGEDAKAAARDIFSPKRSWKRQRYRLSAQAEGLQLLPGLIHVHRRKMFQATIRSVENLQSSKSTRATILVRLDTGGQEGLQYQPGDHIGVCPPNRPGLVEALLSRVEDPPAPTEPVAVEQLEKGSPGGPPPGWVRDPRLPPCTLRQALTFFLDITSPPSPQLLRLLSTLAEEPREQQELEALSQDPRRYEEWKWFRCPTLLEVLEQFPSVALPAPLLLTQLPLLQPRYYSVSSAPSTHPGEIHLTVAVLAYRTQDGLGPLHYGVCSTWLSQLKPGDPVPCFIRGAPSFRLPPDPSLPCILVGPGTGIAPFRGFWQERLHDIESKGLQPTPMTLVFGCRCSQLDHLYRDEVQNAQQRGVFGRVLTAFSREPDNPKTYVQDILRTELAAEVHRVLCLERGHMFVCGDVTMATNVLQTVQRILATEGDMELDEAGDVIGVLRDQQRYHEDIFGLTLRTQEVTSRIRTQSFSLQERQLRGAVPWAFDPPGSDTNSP
Summary of the method: (§3)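 HEK293 cells transfected for 4 h at 37 °C with human nNOS (10 μg) or human eNOS (15 μg) plasmid (Fugene 6, 3:1). Cells replated at 5e5 cells/mL and dosed with compound at once; SEITU (100 μM final) as positive control. After 24 h, cells activated with A23187 (83 nM final) for eNOS or ionomycin (30 μM final) for nNOS. NO read 18 h later as nitrite-DAN fluorescence.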

Mus musculus = assay: Inhibition of LPS-induced iNOS activation in BALB/c mouse assessed as plasma nitrate levels administered via oral gavage before LPS challenge measured after 6 to 8 hrs using 2,3-diaminonaphthalene by fluorescence assay; type: functional
Summary of the method: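 Male BALB/c mice dosed by oral gavage (90% PEG/5% Tween 80/5% PVP + 0.5% w/v CMC) immediately before LPS (10 mg/kg ip in 0.9% NaCl). Mice killed at 6 h. EDTA plasma analysed for nitrate and drug levels; nitrite measured by DAN fluorescence.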

[12] = molecular target: Nitric oxide synthase, inducible (Homo sapiens, UniProt P35228); assay: Inhibition of human iNOS expressed in HEK293 cells assessed as inhibition of nitric oxide production after 18 hrs using 2,3-diaminonaphthalene by fluorescence assay; type: cell-based; summary of the method: as §2
[13] = Half life in mouse at 10 mg/kg, po; type: ADME, organism-based; set-up: dose 10 mg/kg, route oral; conditions: in vivo
Nitric oxide synthase 1 [14] = molecular target: T3, Nitric oxide synthase 1 (Homo sapiens, UniProt P29475); assay: Inhibition of human nNOS expressed in HEK293 cells assessed as inhibition ionomycin induced nitric oxide production incubated for 24 hrs measured after 18 hrs of ionomycin challenge using 2,3-diaminonaphthalene by fluorescence assay; type: cell-based; summary of the method: as §3
[15] = Cmax in mouse at 3 mg/kg, iv and 10 mg/kg, po; type: ADME, organism-based; conditions: in vivo
Nitric oxide synthase 1 [16] = molecular target: T3, Nitric oxide synthase 1; assay: Inhibition of human nNOS expressed in HEK293 cells assessed as inhibition ionomycin induced nitric oxide production at 10 uM incubated for 24 hrs measured after 18 hrs of ionomycin challenge using 2,3-diaminonaphthalene by fluorescence assay; type: cell-based
[17] = molecular target: T4, Nitric oxide synthase 3 (Homo sapiens) (UniProt P29474); assay: Inhibition of human eNOS expressed in HEK293 cells assessed as inhibition A23187 induced nitric oxide production at 100 uM incubated for 24 hrs measured after 18 hrs of […] challenge using 2,3-diaminonaphthalene by fluorescence assay; type: cell-based
T4 sequence (whole entry): T2 sequence (P29474 whole entry)

[18] = Plasma clearance in mouse at 3 mg/kg, iv and 10 mg/kg, po; type: ADME, organism-based
[19] = Oral bioavailability in mouse at 10 mg/kg; type: ADME, organism-based; conditions: in vivo
[20] = Volume of distribution at steady state in mouse at 3 mg/kg, iv and 10 mg/kg, po; type: ADME, organism-based; conditions: in vivo, read-out: Vdss
[21] = Half life in mouse at 3 mg/kg, iv and 10 mg/kg, po; conditions: in vivo

T3 sequence (P29475 whole entry): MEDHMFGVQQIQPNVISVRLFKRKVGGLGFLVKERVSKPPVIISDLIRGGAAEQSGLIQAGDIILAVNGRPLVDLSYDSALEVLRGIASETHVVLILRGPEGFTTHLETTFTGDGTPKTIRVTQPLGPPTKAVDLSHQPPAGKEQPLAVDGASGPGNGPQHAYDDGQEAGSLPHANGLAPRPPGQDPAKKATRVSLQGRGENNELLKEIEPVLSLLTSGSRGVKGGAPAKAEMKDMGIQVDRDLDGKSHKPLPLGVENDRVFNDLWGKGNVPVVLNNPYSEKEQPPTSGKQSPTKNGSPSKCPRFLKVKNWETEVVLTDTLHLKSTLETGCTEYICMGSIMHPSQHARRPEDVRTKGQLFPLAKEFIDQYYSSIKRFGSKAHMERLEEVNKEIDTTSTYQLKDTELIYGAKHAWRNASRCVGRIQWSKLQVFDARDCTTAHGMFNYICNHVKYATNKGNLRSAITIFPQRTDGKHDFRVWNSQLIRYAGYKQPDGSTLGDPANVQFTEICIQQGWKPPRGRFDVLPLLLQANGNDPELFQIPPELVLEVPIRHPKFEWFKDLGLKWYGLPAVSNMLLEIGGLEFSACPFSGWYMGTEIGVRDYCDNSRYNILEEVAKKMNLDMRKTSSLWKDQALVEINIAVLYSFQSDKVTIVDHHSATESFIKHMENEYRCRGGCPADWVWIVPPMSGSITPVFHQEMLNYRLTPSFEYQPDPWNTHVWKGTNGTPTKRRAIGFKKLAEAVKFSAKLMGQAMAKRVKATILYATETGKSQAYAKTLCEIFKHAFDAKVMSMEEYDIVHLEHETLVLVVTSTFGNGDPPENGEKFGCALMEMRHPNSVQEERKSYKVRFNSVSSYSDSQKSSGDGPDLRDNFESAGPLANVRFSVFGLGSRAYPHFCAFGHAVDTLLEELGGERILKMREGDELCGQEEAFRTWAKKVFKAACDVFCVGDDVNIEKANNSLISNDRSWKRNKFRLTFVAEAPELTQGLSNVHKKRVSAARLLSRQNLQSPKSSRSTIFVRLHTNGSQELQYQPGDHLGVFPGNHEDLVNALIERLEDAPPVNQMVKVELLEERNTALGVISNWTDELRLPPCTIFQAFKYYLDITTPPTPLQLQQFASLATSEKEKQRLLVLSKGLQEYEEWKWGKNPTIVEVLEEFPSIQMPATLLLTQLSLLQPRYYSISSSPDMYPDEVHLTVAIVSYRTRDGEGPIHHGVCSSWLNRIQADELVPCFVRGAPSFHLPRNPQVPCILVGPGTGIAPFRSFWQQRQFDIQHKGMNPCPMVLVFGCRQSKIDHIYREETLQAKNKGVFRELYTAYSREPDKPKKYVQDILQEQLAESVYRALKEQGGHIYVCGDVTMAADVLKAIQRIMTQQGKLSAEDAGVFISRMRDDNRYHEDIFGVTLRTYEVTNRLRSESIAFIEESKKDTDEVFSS
Chain of Nitric oxide synthase, inducible (Homo sapiens, UniProt P35228) (P35228 whole entry): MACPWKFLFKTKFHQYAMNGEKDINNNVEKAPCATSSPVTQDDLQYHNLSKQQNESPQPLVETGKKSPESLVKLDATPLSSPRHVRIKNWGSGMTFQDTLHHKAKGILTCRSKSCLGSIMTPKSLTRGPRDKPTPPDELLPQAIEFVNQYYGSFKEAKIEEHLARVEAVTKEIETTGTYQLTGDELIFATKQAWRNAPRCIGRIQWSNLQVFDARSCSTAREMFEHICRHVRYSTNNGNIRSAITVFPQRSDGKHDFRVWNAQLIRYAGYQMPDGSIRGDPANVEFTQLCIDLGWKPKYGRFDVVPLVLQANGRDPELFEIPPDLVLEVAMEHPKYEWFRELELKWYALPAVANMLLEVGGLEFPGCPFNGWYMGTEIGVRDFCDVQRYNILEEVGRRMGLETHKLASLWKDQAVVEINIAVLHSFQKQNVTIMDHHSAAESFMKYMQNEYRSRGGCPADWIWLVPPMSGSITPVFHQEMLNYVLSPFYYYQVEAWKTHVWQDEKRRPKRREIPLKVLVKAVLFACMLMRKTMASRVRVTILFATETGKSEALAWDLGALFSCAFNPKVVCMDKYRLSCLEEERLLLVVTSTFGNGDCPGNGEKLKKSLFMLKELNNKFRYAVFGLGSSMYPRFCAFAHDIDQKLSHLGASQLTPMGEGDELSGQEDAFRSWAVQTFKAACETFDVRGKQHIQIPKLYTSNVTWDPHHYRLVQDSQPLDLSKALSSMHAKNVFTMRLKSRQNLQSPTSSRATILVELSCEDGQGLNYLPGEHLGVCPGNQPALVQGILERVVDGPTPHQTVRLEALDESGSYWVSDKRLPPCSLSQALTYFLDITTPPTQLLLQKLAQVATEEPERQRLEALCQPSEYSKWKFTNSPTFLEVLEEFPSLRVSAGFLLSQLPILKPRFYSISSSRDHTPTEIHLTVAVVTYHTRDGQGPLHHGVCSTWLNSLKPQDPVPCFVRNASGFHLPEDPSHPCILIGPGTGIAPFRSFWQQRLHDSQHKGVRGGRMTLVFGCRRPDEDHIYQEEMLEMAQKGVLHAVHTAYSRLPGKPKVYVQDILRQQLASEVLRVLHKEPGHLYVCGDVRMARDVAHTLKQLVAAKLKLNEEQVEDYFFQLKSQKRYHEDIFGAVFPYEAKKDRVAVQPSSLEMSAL

Compound	AUC [1]	Cmax [2]	bioavailability [3]	half-life [4]	clearance [5]	Vd [6]	half-life [7]	Ratio EC50 (Homo sapiens [8])	Ratio EC50 (Homo sapiens [9])	AUC [10]	t1/2 (Liver)	pEC50 [11]	pEC50 (Nitric oxide synthase 3)	ED50 (Mus musculus)	pEC50 [12]	half-life [13]	pEC50 (Nitric oxide synthase 1 [14])	Cmax [15]	inhibition (Nitric oxide synthase 1 [16])	inhibition [17]	also measured
Cl.O=c1cc(Cn2c(C3CC(F)(F)C3)nc3nccnc32)c2cccc(F)c2[nH]1	21000 ng·h/mL	3400 ng/mL	100%	6.6 h	8.6 mL/min/kg	1.8 L/kg	6.1 h	–	–	–	–	–	–	–	–	–	–	–	–	–	–
O=c1cc(Cn2c(C3CCC3)nc3ccccc32)c2ccc(F)c(F)c2[nH]1	–	–	–	–	–	–	–	1.2	23	10000 ng·h/mL	> 2 h	5.68	5.23	4 mg/kg	6.59	1.4 h	6.49	5700 ng/mL	–	–	–
Cl.O=c1cc(Cn2c(C3CCC3)nc3nccnc32)c2cccc(F)c2[nH]1	23000 ng·h/mL	1800 ng/mL	93%	6.8 h	4.3 mL/min/kg	1.2 L/kg	10 h	–	–	–	–	–	–	–	–	–	–	–	–	–	–
O=c1cc(Cn2c(-c3cncs3)nc3ccccc32)c2ccc(F)c(F)c2[nH]1	–	–	–	–	–	–	–	> 12	> 12	–	0.717 h	–	< 4.00	–	5.07	–	< 5.00	–	< 50%	< 50%	–
O=c1cc(Cn2c(-c3cccnc3)nc3ccccc32)c2ccc(F)c(F)c2[nH]1	–	–	–	–	–	–	–	> 1	> 11	–	> 2 h	–	< 4.00	–	5.03	–	< 5.00	–	< 50%	< 50%	–
CC(C)c1nc2ccccc2n1Cc1cc(=O)[nH]c2c(F)c(F)ccc12	–	–	–	–	–	–	–	0.8	14	19300 ng·h/mL	> 2 h	5.36	4.95	6 mg/kg	6.10	2.6 h	6.19	14000 ng/mL	–	–	clearance [18]: 5.9 mL/min/kg; bioavailability [19]: 58%; Vd [20]: 0.7 L/kg; half-life [21]: 2.1 h
